IC50 data for 20 compounds are collected here from ChEMBL document CHEMBL2375324 (Bioorg Med Chem, 2013).

Structures are written as SMILES.

One assay deals with Bcr/Abl fusion protein (Homo sapiens, UniProt P00519). Briefly: Inhibition of Bcr-Abl kinase (unknown origin) after 30 mins by HTRF assay. The assay is classed as protein assay. (In TR-FRET formats the signal depends on donor and acceptor labels being close together.)
A further assay relates to K562. The assay is described as follows: Antiproliferative activity against human K562 cells after 48 hrs by MTT assay. The assay is classed as functional, cell-based. To be noted: K562, 48 h. The procedure, abridged:
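Exponentially growing K562 cells were seeded at 1 × 10⁴ cells/well and preincubated 24 h at 37 °C. They were then exposed to the compounds at various concentrations for 48 h. MTT (5 mg/mL solution) was added for 4 h at 37 °C, the supernatant was removed, and formazan was dissolved in DMSO. Absorbance was read at 490 nm, and IC₅₀ is reported in µM.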
A general note: Formazan colour is commonly taken as a measure of viable cells.

Bcr/Abl fusion protein, sequence (P00519 whole entry, the tested form may be a part): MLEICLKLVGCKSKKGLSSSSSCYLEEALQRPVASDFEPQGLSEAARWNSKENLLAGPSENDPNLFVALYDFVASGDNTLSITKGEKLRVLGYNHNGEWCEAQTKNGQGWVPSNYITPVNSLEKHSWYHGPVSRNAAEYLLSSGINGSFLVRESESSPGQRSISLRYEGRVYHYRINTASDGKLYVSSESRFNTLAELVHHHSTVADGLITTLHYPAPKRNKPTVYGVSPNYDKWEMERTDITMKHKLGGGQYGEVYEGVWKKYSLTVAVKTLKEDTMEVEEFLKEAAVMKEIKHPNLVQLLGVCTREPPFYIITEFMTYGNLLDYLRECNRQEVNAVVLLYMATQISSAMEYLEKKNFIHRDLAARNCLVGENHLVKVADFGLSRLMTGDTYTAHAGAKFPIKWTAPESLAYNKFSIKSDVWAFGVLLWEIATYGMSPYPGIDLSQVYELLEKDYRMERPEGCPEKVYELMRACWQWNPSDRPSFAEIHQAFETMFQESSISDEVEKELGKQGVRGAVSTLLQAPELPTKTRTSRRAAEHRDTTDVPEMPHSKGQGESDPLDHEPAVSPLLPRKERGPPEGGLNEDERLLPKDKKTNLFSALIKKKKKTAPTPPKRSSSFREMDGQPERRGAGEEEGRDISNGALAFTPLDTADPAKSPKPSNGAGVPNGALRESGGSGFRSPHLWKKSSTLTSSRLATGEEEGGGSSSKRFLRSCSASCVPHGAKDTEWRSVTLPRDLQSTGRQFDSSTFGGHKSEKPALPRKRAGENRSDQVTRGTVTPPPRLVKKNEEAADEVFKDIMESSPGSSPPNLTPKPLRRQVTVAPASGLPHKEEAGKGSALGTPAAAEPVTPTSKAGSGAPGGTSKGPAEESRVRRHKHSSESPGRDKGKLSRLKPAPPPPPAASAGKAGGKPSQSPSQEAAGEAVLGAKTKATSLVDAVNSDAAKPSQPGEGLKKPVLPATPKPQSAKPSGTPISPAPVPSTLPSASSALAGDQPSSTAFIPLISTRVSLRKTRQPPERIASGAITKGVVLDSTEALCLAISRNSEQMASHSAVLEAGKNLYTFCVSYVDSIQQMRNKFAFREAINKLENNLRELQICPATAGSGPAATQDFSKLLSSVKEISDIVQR
Bcr/Abl fusion protein, sequence (P11274 whole entry, further chain, the tested form may be a part): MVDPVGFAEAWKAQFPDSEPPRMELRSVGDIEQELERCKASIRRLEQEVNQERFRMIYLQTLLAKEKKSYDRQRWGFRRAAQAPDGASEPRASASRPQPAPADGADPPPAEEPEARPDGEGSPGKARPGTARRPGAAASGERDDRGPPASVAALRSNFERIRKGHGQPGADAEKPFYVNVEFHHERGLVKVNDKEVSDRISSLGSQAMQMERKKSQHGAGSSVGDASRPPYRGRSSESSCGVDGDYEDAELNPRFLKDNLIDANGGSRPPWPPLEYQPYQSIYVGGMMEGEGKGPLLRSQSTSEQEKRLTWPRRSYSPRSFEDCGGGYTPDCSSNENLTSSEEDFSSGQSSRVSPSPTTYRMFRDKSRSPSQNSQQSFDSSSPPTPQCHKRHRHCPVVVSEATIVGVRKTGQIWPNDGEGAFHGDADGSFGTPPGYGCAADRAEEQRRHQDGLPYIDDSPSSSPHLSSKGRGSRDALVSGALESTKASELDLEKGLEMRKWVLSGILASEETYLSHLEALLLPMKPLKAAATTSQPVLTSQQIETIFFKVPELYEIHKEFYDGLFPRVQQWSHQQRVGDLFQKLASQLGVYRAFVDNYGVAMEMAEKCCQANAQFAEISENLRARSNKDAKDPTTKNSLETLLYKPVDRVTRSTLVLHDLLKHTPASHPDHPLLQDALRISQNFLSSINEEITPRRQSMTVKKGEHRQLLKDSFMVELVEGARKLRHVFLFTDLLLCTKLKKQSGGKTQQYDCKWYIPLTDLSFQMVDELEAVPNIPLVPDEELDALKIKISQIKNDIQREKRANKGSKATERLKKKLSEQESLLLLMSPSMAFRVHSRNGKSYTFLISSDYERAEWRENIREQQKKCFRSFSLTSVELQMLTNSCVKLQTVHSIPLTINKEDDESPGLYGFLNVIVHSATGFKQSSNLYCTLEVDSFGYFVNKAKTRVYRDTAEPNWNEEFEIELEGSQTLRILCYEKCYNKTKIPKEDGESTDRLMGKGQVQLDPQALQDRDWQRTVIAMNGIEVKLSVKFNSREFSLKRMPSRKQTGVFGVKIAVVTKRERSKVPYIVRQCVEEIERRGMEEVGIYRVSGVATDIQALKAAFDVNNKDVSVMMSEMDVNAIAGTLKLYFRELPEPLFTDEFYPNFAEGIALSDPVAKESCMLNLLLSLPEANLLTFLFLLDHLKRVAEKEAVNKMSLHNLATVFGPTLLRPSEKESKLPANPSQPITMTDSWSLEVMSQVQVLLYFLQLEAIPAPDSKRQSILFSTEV

The IC50 is the midpoint of a concentration-inhibition curve. A high value points to weaker potency in that assay. For the compound `COc1ccc(C(=O)Nc2ccc(F)c(Cl)c2)cc1Nc1nccc(-c2cccnc2)n1`, the half-inhibitory concentration (IC50) against Bcr/Abl fusion protein stood at 4.73 nM. Consider `COc1ccc(C(=O)Nc2cccc(C(F)(F)F)c2)cc1Nc1nccc(-c2cccnc2)n1`, for which inhibition at Bcr/Abl fusion protein was half-maximal at 4130 nM (IC50). The same measure, in the same setting: to `COc1ccc(C(=O)Nc2ccc(Br)cc2)cc1Nc1nccc(-c2cccnc2)n1` belongs 4.79 nM; to `COc1ccc(C(=O)Nc2cccc(F)c2)cc1Nc1nccc(-c2cccnc2)n1`, 3.21 nM. `COc1ccc(C(=O)Nc2cc(C(F)(F)F)cc(C(F)(F)F)c2)cc1Nc1nccc(-c2cccnc2)n1` had a half-maximal inhibitory concentration (IC50) with K562 of 4.84 µM. The same measure, in the same setting: to `COc1ccc(C(=O)Nc2cc(Br)cc(C(F)(F)F)c2)cc1Nc1nccc(-c2cccnc2)n1` belongs 215 µM. `COc1ccc(C(=O)Nc2cccc(Cl)c2)cc1Nc1nccc(-c2cccnc2)n1`: the 50% inhibitory concentration (IC50) with K562 was 237 µM; against Bcr/Abl fusion protein, 34.8 nM. On to `COc1ccc(C(=O)Nc2cccc(C(C)=O)c2)cc1Nc1nccc(-c2cccnc2)n1`, for which, in the assay with K562, the midpoint of inhibition, the IC50, lay at 237 µM. The compound `COc1cccc(NC(=O)c2ccc(OC)c(Nc3nccc(-c4cccnc4)n3)c2)c1` yielded an IC50 with K562 of 93.1 µM. As to `COc1ccc(C(=O)Nc2ccncc2)cc1Nc1nccc(-c2cccnc2)n1`, the results for the half-maximal inhibitory concentration (IC50) with K562 and against Bcr/Abl fusion protein were 94.5 µM and 2750 nM, respectively.

At Bcr/Abl fusion protein, `COc1ccc(C(=O)Nc2ncccn2)cc1Nc1nccc(-c2cccnc2)n1` came in with an IC50 of 3.78 nM. The same measure, in the same setting: to `COc1ccc(C(=O)Nc2nccs2)cc1Nc1nccc(-c2cccnc2)n1` belongs 294 nM. `COc1ccc(C(=O)Nc2ccc(OCCCN(C)C)cc2)cc1Nc1nccc(-c2cccnc2)n1`: the IC50 was 38.5 µM with K562 and 0.52 nM on Bcr/Abl fusion protein.

As to `COc1ccc(C(=O)Nc2ccc(OCCN(C)C)cc2)cc1Nc1nccc(-c2cccnc2)n1`, the concentration for half-maximal inhibition (IC50) against Bcr/Abl fusion protein worked out at 2.34 nM. Same read-out and setting: to `CCN(CC)CCOc1ccc(NC(=O)c2ccc(OC)c(Nc3nccc(-c4cccnc4)n3)c2)cc1` belongs 1.48 nM. For `COc1ccc(C(=O)Nc2ccc(OCCN3CCCC3)cc2)cc1Nc1nccc(-c2cccnc2)n1`, the 50% inhibitory concentration (IC50) with K562 is 38.6 µM; against Bcr/Abl fusion protein it was 350 nM.

In the case of `COc1ccc(C(=O)Nc2ccc(OCCN3CCCCC3)cc2)cc1Nc1nccc(-c2cccnc2)n1`, the IC50 with K562 came out at 5.15 µM; on Bcr/Abl fusion protein it was 1110 nM.

Compound `COc1ccc(C(=O)Nc2ccc(OCCN3CCOCC3)cc2)cc1Nc1nccc(-c2cccnc2)n1` registered an IC50 at Bcr/Abl fusion protein of 63.3 nM. On to `COc1ccc(C(=O)Nc2ccc(OCCCN3CCOCC3)cc2)cc1Nc1nccc(-c2cccnc2)n1`, for which the IC50 against Bcr/Abl fusion protein came to 6.34 nM. `Cc1cn(-c2cc(NC(=O)c3ccc(C)c(Nc4nccc(-c5cccnc5)n4)c3)cc(C(F)(F)F)c2)cn1` [NILOTINIB] returned a concentration for half-maximal inhibition (IC50) in the assay on K562 of 89.1 µM.
